Measured values: ChEMBL document CHEMBL4257483, “Design, synthesis and bioactivities of phenithionate analogues or derivatives for anti-schistosomiasis” (Medchemcomm, 2018)
Values after ≈ are worked out from the molar mass of the structure shown. Active and inactive are the calls of the source. The rule behind the calls is not given here.

Assays:
[1] = system: Schistosoma japonicum; assay: Antischistosomal activity against Schistosoma japonicum larva derived from infected mouse assessed as reduction in larva viability after 72 hrs; format: functional, organism-based
Procedure, shortened: (§1)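 Worms perfused with cold heparinised HBSS from mice infected percutaneously with S. japonicum cercariae: larvae at 15 days post-infection (260–280 cercariae), adults at 35 days (120–140 cercariae). Five male and female worms per well in 10% calf serum RPMI 1640 with penicillin, streptomycin and amphotericin B. Preincubated 4 h at 37 °C, 5% CO2, then compounds added and viability recorded over 72 h. IC50 taken at 50% survival. DMSO blank.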

[2] = system: Schistosoma japonicum; assay: Antischistosomal activity against Schistosoma japonicum imago derived from infected mouse assessed as reduction in imago viability after 72 hrs; format: functional, organism-based; procedure, shortened: as §1
[3] = system: Schistosoma japonicum; assay: Antischistosomal activity against Schistosoma japonicum imago derived from infected mouse at 20 ug/ml after 72 hrs; format: functional, organism-based; procedure, shortened: as §1
[4] = system: Schistosoma haematobium; assay: Antischistosomal activity against Schistosoma haematobium imago derived from infected mouse at 20 ug/ml after 72 hrs; format: functional, organism-based
[5] = system: Schistosoma mansoni; assay: Antischistosomal activity against Schistosoma mansoni imago derived from infected mouse at 20 ug/ml after 72 hrs; format: functional, organism-based
[6] = Lipid/water partition coefficient, log P of the compound; format: physicochemical
[7] = Dissociation constant, pKa of the compound; format: physicochemical
[8] = system: Schistosoma japonicum; assay: Antischistosomal activity against Schistosoma japonicum infected in mouse at 25 mg/kg/day, po treated for 5 days measured after day 1 post last dose by ELISA; format: functional, organism-based
Procedure, shortened: (§2)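 Male mice (20–22 g) infected via abdominal skin with 120–140 S. japonicum cercariae. From day 35 post-infection, dosed orally once daily for 5 days. Venous blood then clotted and centrifuged 15 min at 3500 rpm. Serum tested by triple dot ELISA and scored by spot colour: brown +++, yellow ++, slight yellow +, colourless –. DMSO blank.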

[9] = system: Schistosoma japonicum; assay: Antischistosomal activity against Schistosoma japonicum infected in mouse at 50 mg/kg/day, po treated for 5 days measured after day 1 post last dose by ELISA; format: functional, organism-based; procedure, shortened: as §2
[10] = system: Schistosoma japonicum; assay: Antischistosomal activity against Schistosoma japonicum infected in mouse at 25 mg/kg/day, po treated for 5 days measured after day 2 post last dose by ELISA; format: functional, organism-based; procedure, shortened: as §2
[11] = system: Schistosoma japonicum; assay: Antischistosomal activity against Schistosoma japonicum infected in mouse at 50 mg/kg/day, po treated for 5 days measured after day 2 post last dose by ELISA; format: functional, organism-based; procedure, shortened: as §2
[12] = system: Schistosoma japonicum; assay: Antischistosomal activity against Schistosoma japonicum infected in mouse at 25 mg/kg/day, po treated for 5 days measured after day 3 post last dose by ELISA; format: functional, organism-based; procedure, shortened: as §2
[13] = system: Schistosoma japonicum; assay: Antischistosomal activity against Schistosoma japonicum infected in mouse at 50 mg/kg/day, po treated for 5 days measured after day 3 post last dose by ELISA; format: functional, organism-based; procedure, shortened: as §2
[14] = system: Schistosoma japonicum; assay: Antischistosomal activity against Schistosoma japonicum infected in mouse at 25 mg/kg/day, po treated for 5 days measured after day 4 post last dose by ELISA; format: functional, organism-based; procedure, shortened: as §2
[15] = system: Schistosoma japonicum; assay: Antischistosomal activity against Schistosoma japonicum infected in mouse at 50 mg/kg/day, po treated for 5 days measured after day 4 post last dose by ELISA; format: functional, organism-based; procedure, shortened: as §2
[16] = system: Schistosoma japonicum; assay: Antischistosomal activity against Schistosoma japonicum infected in mouse at 25 mg/kg/day, po treated for 5 days measured after day 5 post last dose by ELISA; format: functional, organism-based; procedure, shortened: as §2
[17] = system: Schistosoma japonicum; assay: Antischistosomal activity against Schistosoma japonicum infected in mouse at 50 mg/kg/day, po treated for 5 days measured after day 5 post last dose by ELISA; format: functional, organism-based; procedure, shortened: as §2
[18] = system: Schistosoma japonicum; assay: Antischistosomal activity against Schistosoma japonicum infected in mouse at 25 mg/kg/day, po treated for 5 days measured after day 6 post last dose by ELISA; format: functional, organism-based; procedure, shortened: as §2
[19] = system: Schistosoma japonicum; assay: Antischistosomal activity against Schistosoma japonicum infected in mouse at 50 mg/kg/day, po treated for 5 days measured after day 6 post last dose by ELISA; format: functional, organism-based; procedure, shortened: as §2
[20] = system: Schistosoma japonicum; assay: Antischistosomal activity against Schistosoma japonicum infected in mouse at 25 mg/kg/day, po treated for 5 days measured after day 7 post last dose by ELISA; format: functional, organism-based; procedure, shortened: as §2
[21] = system: Schistosoma japonicum; assay: Antischistosomal activity against Schistosoma japonicum infected in mouse at 50 mg/kg/day, po treated for 5 days measured after day 7 post last dose by ELISA; format: functional, organism-based; procedure, shortened: as §2
[22] = system: Schistosoma japonicum; assay: Antischistosomal activity against Schistosoma japonicum infected in mouse at 25 mg/kg/day, po treated for 5 days measured after day 8 post last dose by ELISA; format: functional, organism-based; procedure, shortened: as §2
[23] = system: Schistosoma japonicum; assay: Antischistosomal activity against Schistosoma japonicum infected in mouse at 50 mg/kg/day, po treated for 5 days measured after day 8 post last dose by ELISA; format: functional, organism-based; procedure, shortened: as §2
[24] = system: Schistosoma japonicum; assay: Antischistosomal activity against Schistosoma japonicum infected in mouse at 25 mg/kg/day, po treated for 5 days measured after day 9 post last dose by ELISA; format: functional, organism-based; procedure, shortened: as §2
[25] = system: Schistosoma japonicum; assay: Antischistosomal activity against Schistosoma japonicum infected in mouse at 50 mg/kg/day, po treated for 5 days measured after day 9 post last dose by ELISA; format: functional, organism-based; procedure, shortened: as §2
[26] = Acute toxicity in po dosed mouse infected with Schistosoma japonicum treated for 5 days; format: organism-based; conditions: in vivo

In the case of `Oc1ccc(OC(=S)Nc2ccc(Oc3ccc(C(F)(F)F)cc3)cc2)cc1`, the IC50 [1] is reported as 5.21 µg/mL (≈ 12.9 µM), the IC50 [2] is reported as 6.35 µg/mL (≈ 15.7 µM) and the Activity [3] is reported as “Active”. The Activity [4] was “inactive”, the Activity [5] was “inactive” and the logP [6] was 6.11. The pKa [7] was 9.23, the Activity [8] was “Active” and the Activity [9] was “Active”. The Activity [10] was “Active”, the Activity [11] was “Active” and the Activity [12] was “Active”. The Activity [13] was “Active”, the Activity [14] was “Active” and the Activity [15] was “inactive”. For the same compound, the Activity [16] was “Active”, the Activity [17] was “inactive” and the Activity [18] was “inactive”. For the same compound, the Activity [19] was “inactive”, the Activity [20] was “inactive” and the Activity [21] was “inactive”. The Activity [22] was “inactive”, the Activity [23] was “inactive” and the Activity [24] was “inactive”. The Activity [25] was “inactive” and the LD50 at 120 h [26] was greater than 500 mg/kg.
In the case of `Oc1ccc(OC(=S)Nc2ccc(Sc3ccc(C(Cl)(Cl)Cl)cc3)cc2)cc1`, the IC50 [1] is reported as 21.1 µg/mL (≈ 44.8 µM), the IC50 [2] is reported as 37.3 µg/mL (≈ 79.2 µM) and the logP [6] is reported as 7.43. The pKa [7] was 9.22.
In the case of `CC(=O)Nc1ccc(OC(=S)Nc2ccc(Nc3ccc([N+](=O)[O-])cc3)cc2)cc1`, the IC50 [1] is reported as 8.22 µg/mL (≈ 19.5 µM), the IC50 [2] is reported as 15.2 µg/mL (≈ 36 µM) and the logP [6] is reported as 4.32. For the same compound, the pKa [7] was 9.04.
In the case of `O=[N+]([O-])c1ccc(Sc2ccc(NC(=S)Oc3ccc(O)cc3)cc2)cc1`, the IC50 [1] is reported as 15.7 µg/mL (≈ 39.3 µM), the IC50 [2] is reported as 30.5 µg/mL (≈ 76.6 µM) and the logP [6] is reported as 5.25. It also gave a pKa [7] of 9.21.
`CC(=O)Nc1ccc(OC(=S)Nc2ccc(Sc3ccc(C(Cl)(Cl)Cl)cc3)cc2)cc1` showed an IC50 [1] of 23.5 µg/mL (≈ 46 µM), an IC50 [2] of 40.4 µg/mL (≈ 78.9 µM) and a logP [6] of 6.71. It also gave a pKa [7] of 9.01.
In the case of `CC(=O)Nc1ccc(OC(=S)Nc2ccc(Oc3ccc(C(F)(F)F)cc3)cc2)cc1`, the IC50 [1] is reported as 10.4 µg/mL (≈ 23.2 µM), the IC50 [2] is reported as 17.3 µg/mL (≈ 38.7 µM) and the logP [6] is reported as 5.41. It also gave a pKa [7] of 9.03.
`CC(=O)Nc1ccc(OC(=S)Nc2ccc(Sc3ccc([N+](=O)[O-])cc3)cc2)cc1` gave an IC50 [1] of 16.7 µg/mL (≈ 37.9 µM), an IC50 [2] of 31.2 µg/mL (≈ 71 µM) and a logP [6] of 5.06. The pKa [7] was 8.99.
For `O=[N+]([O-])c1ccc(Oc2ccc(NC(=S)Oc3ccc(O)cc3)cc2)cc1`, the IC50 [1] was 6.38 µg/mL (≈ 16.7 µM), the IC50 [2] was 8.02 µg/mL (≈ 21 µM) and the Activity [3] was “Active”. For the same compound, the Activity [4] was “inactive”, the Activity [5] was “inactive” and the logP [6] was 5.01. The pKa [7] was 9.23, the Activity [8] was “Active” and the Activity [9] was “Active”. For the same compound, the Activity [10] was “Active”, the Activity [11] was “Active” and the Activity [12] was “Active”. For the same compound, the Activity [13] was “Active”, the Activity [14] was “Active” and the Activity [15] was “Active”. The Activity [16] was “Active”, the Activity [17] was “Active” and the Activity [18] was “Active”. For the same compound, the Activity [19] was “inactive”, the Activity [20] was “Active” and the Activity [21] was “inactive”. The Activity [22] was “inactive”, the Activity [23] was “inactive” and the Activity [24] was “inactive”. For the same compound, the Activity [25] was “inactive” and the LD50 at 120 h [26] was 275 mg/kg.
With `O=[N+]([O-])c1ccc(Nc2ccc(NC(=S)Oc3ccccc3)cc2)cc1` the IC50 [1] was 6.53 µg/mL (≈ 17.9 µM), the IC50 [2] was 8.21 µg/mL (≈ 22.5 µM) and the Activity [8] was “Active”. For the same compound, the Activity [9] was “Active”, the Activity [10] was “Active” and the Activity [12] was “Active”. For the same compound, the Activity [14] was “Active”, the Activity [16] was “Active” and the Activity [18] was “Active”. For the same compound, the Activity [20] was “Active”, the Activity [22] was “Active” and the Activity [24] was “Active”. The LD50 at 120 h [26] was 310 mg/kg.
